In general, Tmax refers to the time from dosing to the highest level. What is called Cmax is the highest concentration seen after dosing. As a reminder, the AUC is concentration integrated over time. High values mean more exposure, low ones less exposure.

Structures are written as SMILES.

Series [1] concerns Mycobacterium tuberculosis. Nature of the series: Bactericidal activity against Mycobacterium tuberculosis in pulmonary tuberculosis patient assessed as reduction in sputum bacterial count at 100 […], po once daily measured after 3 days. It counts as functional. A digest of the protocol:
(§1)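 Hospitalized treatment-naïve smear-positive patients took oral doses once daily, observed, after breakfast. Sputum was pooled over 16 h overnight at baseline, after each of the 7 dosing days, and on the night after the first standard-therapy dose. Sputum was stirred, digested with dithiothreitol for 20 min at room temperature, and diluted 10-fold. Dilutions were plated in quadruplicate on selective 7H11 agar and counted after 3-4 weeks at 37°C at 20-200 colonies. The read-out was change in log10 CFU/ml from baseline, with a count of 0 set to log 0.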

Series [2] has as its system Homo sapiens. The series is described as follows: Toxicity in pulmonary tuberculosis patient assessed as somnolence at 400 mg/kg, po once daily for 7 days. The series is classed as organism-based. The arrangement: dose 400 mg/kg, route oral. Conditions: in vivo, 168 h.
The nature of series [3]: Drug uptake in pulmonary tuberculosis patient at 400 mg/kg, po once daily for 7 days by liquid chromatography-MS/MS analysis. To be noted: human, in vivo, read-out: Drug uptake. Also on record: dose 400 mg/kg, route oral. The series is classed as ADME, organism-based. A digest of the protocol:
(§2)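 Treatment-naïve smear-positive pulmonary TB patients, hospitalized; 7-day oral once-daily monotherapy, directly observed, within 30 min after breakfast. Heparinized plasma taken predose and 1, 2, 3, 4, 5, 6, 8, 12 and 24 h postdose on day 7, plus predose on days 5 and 6. Parent drug and N-monodesmethyl metabolite measured by validated LC-MS/MS. Noncompartmental parameters; AUC0-24 by linear trapezoidal rule.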

For series [4], the system named is Mycobacterium tuberculosis. The series is described as follows: Bactericidal activity against Mycobacterium tuberculosis in pulmonary tuberculosis patient assessed as reduction in sputum bacterial count at 25 […], po once daily measured after 2 days. It counts as functional. A digest of the protocol: as §1
The subject of series [5] is Mycobacterium tuberculosis. The series is described as follows: Bactericidal activity against Mycobacterium tuberculosis in pulmonary tuberculosis patient assessed as reduction in sputum bacterial count at 400 mg/kg, po once daily measured on day 8 after starting standard TB therapy. The series is classed as functional. The method in brief:
as §1

In series [6] the test system is Mycobacterium tuberculosis. Nature of the series: Bactericidal activity against Mycobacterium tuberculosis in pulmonary tuberculosis patient assessed as reduction in sputum bacterial count at 100 […], po once daily measured on day 8 after starting standard TB therapy. The series is classed as functional. A digest of the protocol: as §1
The test system of series [7] is Mycobacterium tuberculosis. Nature of the series: Bactericidal activity against Mycobacterium tuberculosis in pulmonary tuberculosis patient assessed as reduction in sputum bacterial count at 400 mg/kg, po once daily measured after 6 days. It counts as functional. A digest of the protocol:
as §1

In series [8] the test system is Homo sapiens. The series is described as follows: Steady-state plasma concentration in pulmonary tuberculosis patient at 25 mg/kg, po once daily for 7 days by liquid chromatography-MS/MS analysis. It counts as ADME, organism-based. Also on record: dose 25 mg/kg, route oral. Conditions: in vivo, 168 h. The method in brief:
as §2

A short description of series [9]: Tmax in pulmonary tuberculosis patient at 400 mg/kg, po once daily for 7 days by liquid chromatography-MS/MS analysis. To be noted: human, in vivo. It counts as ADME, organism-based. The arrangement: dose 400 mg/kg, route oral. A digest of the protocol:
as §2

In series [10] the test system is Homo sapiens. Nature of the series: Toxicity in pulmonary tuberculosis patient assessed as hemoptysis at 100 […], po once daily. It counts as organism-based. Also on record: dose 100 mg/kg, route oral. Conditions: in vivo.
The test system of series [11] is Mycobacterium tuberculosis. Nature of the series: Bactericidal activity against Mycobacterium tuberculosis in pulmonary tuberculosis patient assessed as reduction in sputum bacterial count at 25 […], po once daily measured after 1 day. It counts as functional. A digest of the protocol:
as §1

Series [12] concerns Mycobacterium tuberculosis. The series is described as follows: Bactericidal activity against Mycobacterium tuberculosis in pulmonary tuberculosis patient assessed as reduction in sputum bacterial count at 400 mg/kg, po once daily measured after 7 days. It counts as functional. The method in brief:
as §1

The subject of series [13] is Homo sapiens. Nature of the series: Toxicity in pulmonary tuberculosis patient assessed as diarrhea at 400 mg/kg, po once daily. It counts as organism-based. The arrangement: dose 400 mg/kg, route oral. To be noted: in vivo.
Series [14] can be described thus: Tmax in pulmonary tuberculosis patient at 25 mg/kg, po once daily for 7 days by liquid chromatography-MS/MS analysis. It counts as ADME, organism-based. Also on record: dose 25 mg/kg, route oral. Conditions: human, in vivo. A digest of the protocol:
as §2

Series [15] concerns Mycobacterium tuberculosis. The series is described as follows: Bactericidal activity against Mycobacterium tuberculosis in pulmonary tuberculosis patient assessed as reduction in sputum bacterial count at 400 […], po once daily measured after 1 day. It counts as functional. A digest of the protocol:
as §1

In series [16] the test system is Mycobacterium tuberculosis. The series is described as follows: Bactericidal activity against Mycobacterium tuberculosis in pulmonary tuberculosis patient assessed as reduction in sputum bacterial count at 100 […], po once daily measured after 2 days. The series is classed as functional. The method in brief: as §1
For series [17], the system named is Mycobacterium tuberculosis. Nature of the series: Bactericidal activity against Mycobacterium tuberculosis in pulmonary tuberculosis patient assessed as reduction in sputum bacterial count at 400 mg/kg, po once daily measured after 4 days. The series is classed as functional. The method in brief:
as §1

A short description of series [18]: Cmax in pulmonary tuberculosis patient at 25 mg/kg, po once daily for 7 days by liquid chromatography-MS/MS analysis. The arrangement: dose 25 mg/kg, route oral. The series is classed as ADME, organism-based. To be noted: human, in vivo. A digest of the protocol:
as §2

A short description of series [19]: Drug uptake in pulmonary tuberculosis patient at 25 mg/kg, po once daily for 7 days by liquid chromatography-MS/MS analysis. The series is classed as ADME, organism-based. To be noted: human, in vivo, read-out: Drug uptake. The arrangement: dose 25 mg/kg, route oral. The method in brief:
as §2

For series [20], the system named is Mycobacterium tuberculosis. The series is described as follows: Bactericidal activity against Mycobacterium tuberculosis in pulmonary tuberculosis patient assessed as reduction in sputum bacterial count at 400 mg/kg, po once daily measured after 2 days. It counts as functional. The method in brief: as §1
Series [21] can be described thus: AUC (0 to 24 hrs) in pulmonary tuberculosis patient at 25 mg/kg, po once daily for 7 days by liquid chromatography-MS/MS analysis. It counts as ADME, organism-based. Also on record: time < 24 hr, dose 25 mg/kg, route oral. To be noted: human, plasma. A digest of the protocol:
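Treatment-naïve, sputum smear-positive patients, hospitalized, took the drug orally once daily under direct observation within 30 min after breakfast. On day 7, heparinized plasma was drawn predose and at 1, 2, 3, 4, 5, 6, 8, 12 and 24 h for parent drug and M2 metabolite. Levels were measured by validated LC-MS/MS, and AUC0-24 was calculated noncompartmentally by the linear trapezoidal rule.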

In series [22] the test system is Homo sapiens. Nature of the series: Toxicity in pulmonary tuberculosis patient assessed as rash at 100 […], po once daily. It counts as organism-based. Also on record: dose 100 mg/kg, route oral. To be noted: in vivo.
Series [23] concerns Mycobacterium tuberculosis. Nature of the series: Bactericidal activity against Mycobacterium tuberculosis in pulmonary tuberculosis patient assessed as reduction in sputum bacterial count at 25 […], po once daily measured after 3 days. The series is classed as functional. A digest of the protocol: as §1

As for `COc1nc2ccc(Br)cc2cc1[C@@H](c1ccccc1)[C@@](O)(CCN(C)C)c1cccc2ccccc12` [BEDAQUILINE], the log10CFU/ml is on record as -0.37 in series [1]; 0.02 in series [4]; -1.14 in series [5]; -0.71 in series [6]; -0.46 in [7]; -0.06 in [11]. Moreover, the log10CFU/ml in series [12] is reported as -0.77; in [15] it was -0.07; in series [16] it was -0.2; in [17], -0.22; in series [20], 0.04; in series [23] it was -0.04. The Activity in the series with Homo sapiens [2] worked out at 7%; with Homo sapiens [10], 6.3%; in the series with Homo sapiens [13], 7%; with Homo sapiens [22], 7%. In addition, the concentration at 168 h in series [3] turned out to be 1530 ng/mL; in [19], 104 ng/mL. The same compound registered a Css in the series on Homo sapiens [8] of 165.5 ng/mL. Further, the Tmax was 4 h in series [9] and 3.93 h in [14]. Besides, the peak level in series [18] (Cmax) was 319 ng/mL. In addition, the AUC at 24 h in series [21] worked out at 3970 ng·h/mL.

The values are drawn from ChEMBL document CHEMBL1275461, “Early bactericidal activity and pharmacokinetics of the diarylquinoline TMC207 in treatment of pulmonary tuberculosis” (Antimicrob Agents Chemother, 2008).
